Source: ChEMBL document CHEMBL2150886, “Synthesis of [3β-acetoxy-urs-12-en-28-oyl]-1-monoglyceride and investigation on its anti tumor effects against BGC-823” (Bioorg Med Chem, 2011)
The source made the active and inactive calls. The rule behind the calls is not given here.

What was measured:
BGC-823 [1] = test: Induction of apoptosis in human BGC823 cells assessed as increase in caspase 3 activity at 20 uM incubated for 48 hrs relative to untreated control; assay type: functional
How it was run: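 BGC-823 cells were exposed to 0, 10 or 20 µM for 48 h, detached with trypsin/EDTA and washed in cold PBS. About 10⁶ cells were lysed, and the lysate was incubated 1 h with Ac-DEVD-pNA, with cleavage read at 405 nm. Activity was normalised to Bradford protein and expressed relative to the untreated control. Mean ± SD of three independent experiments.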

Mus musculus [2] = test: Toxicity in human BGC823 cells xenografted nude mouse assessed as body weight changes at 6 mg/kg, iv treated 5 times on day 1, 4, 7, 10 and day 13 post tumor implant (reference value: 20.21 +/- 1.83 grams); assay type: organism-based, BGC-823; parameters: dose 6 mg/kg, route intravenous; conditions: in vivo
How it was run: (§1)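 Nude mice (male, 5 weeks, 18–22 g) carried subcutaneous BGC-823 xenografts from 1 × 10⁷ cells. Dosing started at about 200 mm³ tumour volume, with eight mice per group. Each dose was 0.2 mL given iv; the saline control received 0.9% saline. Body weight was recorded on days 1, 4, 7, 10, 13 and 16 of treatment and reported as mean ± SD, n = 8.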

BGC-823 [3] = test: Antitumor activity against human BGC823 cells xenografted in nude mouse assessed as reduction in tumor volume at 30 mg/kg, iv dosed 5 times; assay type: functional; parameters: scale not given: the % may be the effect or the level left
How it was run: (§2)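 Male nude mice (5 weeks, 18–22 g) inoculated subcutaneously with 1 × 10⁷ BGC-823 cells. At about 200 mm³ tumours, animals were randomised into four groups of eight. Each received 0.2 mL iv by tail vein; controls got 0.9% saline. Tumour volume was measured daily as 0.5 × length × width²; tumours were weighed at the end. Values are mean ± SD, n = 8.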

BGC-823 [4] = test: Antitumor activity against human BGC823 cells xenografted in nude mouse assessed as reduction in tumor volume at 6 mg/kg, iv dosed 5 times; assay type: functional; parameters: scale not given: the % may be the effect or the level left; how it was run: as §2
BGC-823 [5] = test: Induction of apoptosis in human BGC823 cells assessed as late apoptotic cell population at 30 uM by annexinV/propidium iodide staining (reference value: 2.1%); assay type: functional
BGC-823 [6] = test: Induction of apoptosis in human BGC823 cells assessed as necrotic damaged cell population at 20 uM by annexinV/propidium iodide staining (reference value: 0.5%; assay type: functional
HT-29 = test: Cytotoxicity against human HT-29 cells incubated for 48 hrs by MTT assay; assay type: functional, cell-based; conditions: HT-29, 48 h
How it was run: (§3)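 Cells were grown in RPMI-1640 with 10% heat-inactivated FCS at 37 °C under 5% CO₂, seeded at 5 × 10³ per well and left 24 h. Compounds in DMSO were diluted in medium to 0.5% final DMSO; controls received 0.5% DMSO. Exposure was 24–72 h, followed by MTT for 4 h, formazan dissolved in DMSO, and A570. Six wells per sample; IC₅₀ taken at 50% inhibition; ≥3 repeats.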

BGC-823 [7] = test: Induction of apoptosis in human BGC823 cells assessed as early apoptotic cell population at 30 uM by annexinV/propidium iodide staining (reference value: 1.9%); assay type: functional
Mus musculus [8] = test: Toxicity in human BGC823 cells xenografted nude mouse assessed as body weight changes at 6 mg/kg, iv treated […] on day 1, 4, 7, 10, 13 and day 16 post tumor implant (reference value: 20.12 +/- 1.52 grams); assay type: organism-based, BGC-823; parameters: dose 6 mg/kg, route intravenous; conditions: in vivo
BGC-823 [9] = test: Reduction in survivin protein expression in human BGC823 cells incubated for 48 hrs by Western blotting; assay type: functional, cell-based
How it was run: (§4)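 BGC-823 cells were treated with 10, 20 or 40 µM for 48 h, detached with trypsin/EDTA, and more than 10⁶ cells were lysed. Protein was quantified by Bradford, and 150–200 µg per lane was run on 12.5% SDS-PAGE and transferred to PVDF. Antibodies: Survivin 1:1000, Bcl-2 1:200, β-actin 1:1000; HRP secondary 1 h; ECL detection. Expression was quantified relative to control.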

BGC-823 [10] = test: Cell cycle arrest in human BGC823 cells assessed as accumulation of cells at subG0/G1 phase at 20 uM incubated for 72 hrs by propidium iodide staining based flow cytometry (Rvb= 0.66%); assay type: functional
How it was run: (§5)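 BGC-823 cells were exposed to 20 µM for 24, 48 or 72 h, or to 10, 20 or 40 µM for 48 h. About 10⁶ cells were harvested and stained with propidium iodide using a cell cycle kit, then analysed by flow cytometry. Percentages were read for sub-G0/G1, G0/G1, S and G2/M. Each experiment was run at least three times; mean ± SD.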

BGC-823 [11] = test: Induction of apoptosis in human BGC823 cells assessed as late apoptotic cell population at 10 uM by annexinV/propidium iodide staining (reference value: 2.1%); assay type: functional
BGC-823 [12] = test: Induction of apoptosis in human BGC823 cells assessed as viable cell population at 20 uM by annexinV/propidium iodide staining (reference value: 95.5%); assay type: functional
BGC-823 [13] = test: Induction of apoptosis in human BGC823 cells assessed as viable cell population at 40 uM by annexinV/propidium iodide staining (reference value: 95.5%); assay type: functional
HepG2 = test: Cytotoxicity against human HepG2 cells incubated for 48 hrs by MTT assay; assay type: functional, cell-based; conditions: HepG2, 48 h; how it was run: as §3
BGC-823 [14] = test: Induction of cell shrinkage in human BGC823 cells at 30 uM incubated for 48 hrs by MTT assay; assay type: functional, cell-based
BGC-823 [15] = test: Cell cycle arrest in human BGC823 cells assessed as accumulation of cells at subG0/G1 phase at 20 uM incubated for 24 hrs by propidium iodide staining based flow cytometry (Rvb= 0.66%); assay type: functional; how it was run: as §5
Mus musculus [16] = test: Toxicity in human BGC823 cells xenografted nude mouse assessed as body weight changes at 30 mg/kg, iv treated 2 times on day 1 and day 4 post tumor implant (reference value: 20.58 +/- 1.35 grams); assay type: organism-based, BGC-823; parameters: dose 30 mg/kg, route intravenous; conditions: in vivo; how it was run: as §1
BGC-823 [17] = test: Induction of apoptosis in human BGC823 cells assessed as early apoptotic cell population at 10 uM by annexinV/propidium iodide staining (reference value: 1.9%); assay type: functional
BGC-823 [18] = test: Reduction in BCL-2 protein expression in human BGC823 cells at 1o to 40 uM incubated for 48 hrs by Western blotting; assay type: functional, cell-based; how it was run: as §4
Mus musculus [19] = test: Toxicity in human BGC823 cells xenografted nude mouse assessed as body weight changes at 6 mg/kg, iv treated on day 1 post tumor implant (reference value: 19.69 +/- 1.21 grams); assay type: organism-based, BGC-823; parameters: dose 6 mg/kg, route intravenous; conditions: in vivo
Mus musculus [20] = test: Toxicity in human BGC823 cells xenografted nude mouse assessed as body weight changes at 6 mg/kg, iv treated 3 times on day 1, day 4 and day 7 post tumor implant (reference value: 20.79 +/- 1.29 grams); assay type: organism-based, BGC-823; parameters: dose 6 mg/kg, route intravenous; conditions: in vivo; how it was run: as §1
BGC-823 [21] = test: Induction of apoptosis in human BGC823 cells assessed as induction of DNA fragmentation at 10 to 40 uM incubated for 48 hrs by alkaline comet assay; assay type: functional, cell-based
How it was run: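 Alkaline comet assay on about 10⁵ BGC-823 cells after 48 h at 37 °C with 10, 20 or 40 µM. Cells with diffuse fan-like tails and small heads were scored as apoptotic; large defined heads with minimal DNA diffusion were scored as normal.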

CC(=O)O[C@H]1CC[C@]2(C)[C@H]3CC=C4[C@@H]5[C@@H](C)[C@H](C)CC[C@]5(C(=O)OCC(O)CO)CC[C@@]4(C)[C@]3(C)CC[C@H]2C1(C)C (stereo partly drawn)
fold change (FC) (BGC-823 [1]): 3.65
Activity (Mus musculus [2]): 20.07 g
Activity (BGC-823 [3]): 41.9%
Activity (BGC-823 [4]): 29.3%
Activity (BGC-823 [5]): 29%
Activity (BGC-823 [6]): 0.1%
IC50 (HT-29): 18.4 µM
Activity (BGC-823 [7]): 45.1%
Activity (Mus musculus [8]): 20.09 g
Activity (BGC-823 [9]): Dose-dependent effect
Activity (BGC-823 [10]): 13.63%
Activity (BGC-823 [11]): 2.6%
Activity (BGC-823 [12]): 72.2%
Activity (BGC-823 [13]): 2%
IC50 (HepG2): 27.5 µM
Activity (BGC-823 [14]): Active
Activity (BGC-823 [15]): 3.71%
Activity (Mus musculus [16]): 19.61 g
Activity (BGC-823 [17]): 4.5%
Activity (BGC-823 [18]): Active
Activity (Mus musculus [19]): 19.21 g
Activity (Mus musculus [20]): 20.13 g
Activity (BGC-823 [21]): Dose-dependent effect
